Laboratory results as given in ChEMBL document CHEMBL1143381 (J Med Chem, 2009).
Active and inactive are the calls of the source. No cut-off for these calls is given here.

Assays:
K562 [1] = assay: Cytotoxicity against human doxorubicin-resistant K562 cells expressing Pgp after 72 hrs by MTT assay; format: functional, cell-based; settings: K562, 72 h
How it was run: (§1)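 MTT assay: cells seeded at 3000/well with doxorubicin (0.001–0.1 µM in K562; 0.1–10 µM in K562/DOX), alone or with modulator, for 72 h at 37 °C. Doxorubicin IC50 is the 50% drop in MTT conversion versus untreated cells, read from plots. RF is the IC50 without modulator divided by the IC50 with modulator. Values are mean ± SE of ≥3 runs, or mean of two runs, in quadruplicate cultures.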

K562 [2] = assay: Cytotoxicity against human doxorubicin-sensitive K562 cells after 72 hrs by MTT assay; format: functional, cell-based; settings: K562, 72 h; how it was run: as §1
K562 [3] = assay: Reversal of P-glycoprotein-mediated multidrug resistance in human anthracycline-resistant K562 cells assessed as drug level causing 50% increase in nuclear concentration of pirarubicin by spectrofluorimetry; format: cell-based
How it was run: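 K562/DOX cells were grown in RPMI 1640 with 10% FCS at 37 °C, 5% CO2, and kept resistant by a monthly 3-day exposure to 400 nM doxorubicin. Cultures were started at 5 × 10^5 cells/mL and used 24 h later. Pirarubicin uptake was followed as fluorescence decrease at 590 nm (ex 480 nm) in 2 mL buffer at 37 °C.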

K562 [4] = assay: Potentiation of doxorubicin-induced growth inhibition in human doxorubicin-resistant K562 cells expressing Pgp at 1 uM after 72 hrs by MTT assay; format: functional, cell-based; how it was run: as §1
K562 [5] = assay: Potentiation of doxorubicin-induced growth inhibition in human doxorubicin-resistant K562 cells expressing Pgp at 3 uM after 72 hrs by MTT assay; format: functional, cell-based; how it was run: as §1
K562 [6] = assay: Cytotoxicity against human doxorubicin-resistant K562 cells expressing Pgp assessed as cell viability by trypan blue exclusion assay; format: functional

## COc1cccc2c1C(=O)c1c(O)c3c(c(O)c1C2=O)C[C@@](O)(C(=O)CO)C[C@@H]3O[C@H]1C[C@H](N)[C@H](O)[C@H](C)O1 [DOXORUBICIN]
K562 [1]
  IC50: 2.84 µM
K562 [2]
  IC50: 0.032 µM

## COc1cc(C(=O)OCCCN(C)CCCOC(=O)c2c3ccccc3cc3ccccc23)cc(OC)c1OC
K562 [3]
  Activity: 0.6 µM

## COc1ccc(C(C#N)(CCCNCc2c3ccccc3cc3ccccc23)C(C)C)cc1OC (configuration not stated)
K562 [3]
  Activity: 0.05 µM

## COc1ccc(CCN(C)CCCC(C#N)(c2ccc(OC)c(OC)c2)C(C)C)cc1OC (configuration not stated)
K562 [4]
  Activity: Active
K562 [5]
  Activity: Active
K562 [6]
  Activity: >95%
